From ChEMBL document CHEMBL2331235, “Solphenazines A-F, glycosylated phenazines from Streptomyces sp. strain DL-93” (J Nat Prod, 2013)
Calls of active or inactive are those of the source. The rule behind the calls is not given here.

Tests used:
Staphylococcus aureus = assay: Antimicrobial activity against methicillin-resistant Staphylococcus aureus ATCC 43300 by microbroth dilution assay; assay type: functional
Streptomyces scabiei [1] = assay: Antimicrobial activity against Streptomyces scabies LK 82 at 25 ug/disk after 2 days by disk diffusion assay; assay type: functional
Outline: (§1)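 S. scabies grown 5 days in liquid ISP2, diluted 1:10 in molten ISP2 agar. Paper discs carrying 25 μg compound (applied in 20 μL methanol) were set on a thin agar layer and overlaid with 10 mL of the seeded agar (double-layer method). Plates were incubated 2 days at 30 °C, and inhibition zone diameters were measured.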

Pseudomonas aeruginosa = assay: Antimicrobial activity against Pseudomonas aeruginosa ATCC 27853 by microbroth dilution assay; assay type: functional
Vero [2] = assay: (§2) Cytotoxicity against African green monkey Vero cells at 150 uM after 72 hrs by MTT assay; assay type: cell-based; settings: chlorocebus sabaeus, vero, 72 h, 150 µM
Outline: (§3)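 Vero cells in MEM and HCT-116 cells in RPMI, each with 10% FBS, 1% penicillin–streptomycin and 1% Glutamax. Cells were seeded at 3.0 × 10^4 per well and left to adhere overnight. Medium was replaced, and compounds in DMSO were added to a final 150–0.1 μM. Cells were incubated 72 h at 37 °C in 4.5% CO2 (humidified), then viability was read by MTT.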

Acinetobacter baumannii = assay: Antimicrobial activity against Acinetobacter baumannii ATCC 19606 by microbroth dilution assay; assay type: functional; settings: ATCC 19606 = CIP 70.34 = JCM 6841
Streptomyces scabiei [3] = assay: Antimicrobial activity against Streptomyces scabies NRRL B 2795 at 25 ug/disk after 2 days by disk diffusion assay; assay type: functional; outline: as §1
Candida albicans = assay: Antimicrobial activity against Candida albicans ATCC 10231 by microbroth dilution assay; assay type: functional
HCT16 = assay: (§4) Cytotoxicity against human […] cells after 72 hrs by MTT assay; assay type: functional, cell-based; outline: as §3
Cryptococcus neoformans = assay: Antimicrobial activity against Cryptococcus neoformans ATCC 66031 by microbroth dilution assay; assay type: functional
Bacillus spizizenii = assay: Antimicrobial activity against Bacillus subtilis ATCC 6633 by microbroth dilution assay; assay type: functional
Klebsiella pneumoniae = assay: Antimicrobial activity against Klebsiella pneumoniae ATCC 13883 by microbroth dilution assay; assay type: functional
Escherichia coli [4] = assay: Antimicrobial activity against Escherichia coli ATCC 25922 by microbroth dilution assay; assay type: functional
Enterococcus faecalis = assay: Antimicrobial activity against vancomycin-resistant Enterococcus faecalis ATCC 51299 by microbroth dilution assay; assay type: functional
[5] = target: DNA topoisomerase 2-alpha (Homo sapiens) (UniProt P11388); assay: Inhibition of topoisomerase-2 (unknown origin)-mediated DNA cleavage […] by agarose gel electrophoresis
Outline: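 Human Topo II cleavage assay: 5 units enzyme with 0.3 μg kDNA in the decatenation buffer without potassium glutamate, with etoposide as control. Reactions ran 10 min at 37 °C, then SDS to 1% for 10 min, then 40 mM EDTA and 100 μg/mL proteinase K for 1 h at 50 °C. Products were run on ethidium-containing 1.2% agarose. Linear DNA was compared with and without compound, at least in duplicate.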

[6] = target: T1, DNA topoisomerase 1 (Homo sapiens) (UniProt P11387); assay: Inhibition of topoisomerase-1 (unknown origin)-mediated DNA cleavage after 15 mins by agarose gel electrophoresis
T1 sequence (whole entry): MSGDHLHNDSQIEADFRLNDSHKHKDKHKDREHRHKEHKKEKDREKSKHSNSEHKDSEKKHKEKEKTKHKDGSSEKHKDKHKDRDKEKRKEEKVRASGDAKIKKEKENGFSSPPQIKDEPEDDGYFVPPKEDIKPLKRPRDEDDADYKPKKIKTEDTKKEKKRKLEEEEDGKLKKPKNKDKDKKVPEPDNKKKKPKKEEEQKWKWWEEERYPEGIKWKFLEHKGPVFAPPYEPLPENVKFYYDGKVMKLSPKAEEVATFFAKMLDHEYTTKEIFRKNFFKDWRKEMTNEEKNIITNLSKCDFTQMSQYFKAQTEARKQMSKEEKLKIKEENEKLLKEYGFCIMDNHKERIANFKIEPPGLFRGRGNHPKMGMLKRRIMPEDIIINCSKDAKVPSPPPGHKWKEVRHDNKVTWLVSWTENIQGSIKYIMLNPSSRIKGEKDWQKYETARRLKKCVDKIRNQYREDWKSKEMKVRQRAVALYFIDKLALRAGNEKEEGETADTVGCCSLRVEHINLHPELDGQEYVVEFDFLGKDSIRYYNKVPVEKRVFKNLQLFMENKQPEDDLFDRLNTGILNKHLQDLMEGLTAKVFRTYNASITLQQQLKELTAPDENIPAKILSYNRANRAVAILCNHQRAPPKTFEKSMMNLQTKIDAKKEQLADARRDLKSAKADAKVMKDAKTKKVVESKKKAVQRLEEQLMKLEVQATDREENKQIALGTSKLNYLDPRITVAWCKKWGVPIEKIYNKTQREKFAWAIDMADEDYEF
Outline: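 Topo I cleavage assay: 2 units Topo I with 0.3 μg pBR322 in the unwinding buffer, with camptothecin as control. Reactions ran 10 min at 37 °C, then SDS to 1% for 10 min, then 40 mM EDTA and 100 μg/mL proteinase K for 15 min at 37 °C. DNA was phenol-extracted and run on 1.2% agarose containing 0.5 μg/mL ethidium bromide. Nicked DNA was compared with and without compound, at least in duplicate.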

Vero [7] = assay: Cytotoxicity against African green monkey Vero cells after 72 hrs by MTT assay; assay type: cell-based; settings: Chlorocebus sabaeus; outline: as §3
[8] = as §4; assay type: functional, cell-based; outline: as §3
[9] = target: T2, Topoisomerase I (Bos taurus) (UniProt Q2HPH0); assay: Inhibition of calf thymus topoisomerase-1-mediated DNA intercalation using relaxed pBR322 after 15 mins
T2 sequence (whole entry): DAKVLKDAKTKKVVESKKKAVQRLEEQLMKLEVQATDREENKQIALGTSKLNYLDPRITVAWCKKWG
Outline: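 Unwinding (intercalation) assay: relaxed pBR322 (0.3 μg) with 1 unit calf thymus Topo I in 50 mM Tris-HCl pH 7.5, 1 mM MgCl2, 0.5 mM DTT and 50 μg/mL BSA. Compound was added in DMSO, with ethidium bromide as control. After 15 min at 37 °C, reactions were treated with SDS and proteinase K and phenol-extracted. DNA was run on 1.2% agarose in TAE, and supercoiled DNA was quantified after staining.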

Escherichia coli [10] = assay: Inhibition of Escherichia coli topoisomerase-2-mediated DNA cleavage after 15 mins by agarose gel electrophoresis
[11] = target: T2, Topoisomerase I (Bos taurus); assay: Inhibition of calf thymus topoisomerase-1-mediated supercoiled plasmid DNA relaxation after 15 mins by agarose gel electrophoresis
Outline: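 Calf thymus Topo I (0.5 unit) with negatively supercoiled pBR322 (0.3 μg) in 50 mM Tris-HCl pH 7.5, 1 mM MgCl2, 0.5 mM DTT and 50 μg/mL BSA. Camptothecin was the control. Reactions ran 15 min at 37 °C and were stopped on ice with an EDTA/sarkosyl loading dye. Relaxed versus supercoiled DNA was resolved by agarose gel, in duplicate.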

[12] = as §2; assay type: cell-based; settings: chlorocebus sabaeus, Vero cells; read-out: GI; outline: as §3

DNA topoisomerase 2-alpha (Homo sapiens), sequence (P11388 whole entry): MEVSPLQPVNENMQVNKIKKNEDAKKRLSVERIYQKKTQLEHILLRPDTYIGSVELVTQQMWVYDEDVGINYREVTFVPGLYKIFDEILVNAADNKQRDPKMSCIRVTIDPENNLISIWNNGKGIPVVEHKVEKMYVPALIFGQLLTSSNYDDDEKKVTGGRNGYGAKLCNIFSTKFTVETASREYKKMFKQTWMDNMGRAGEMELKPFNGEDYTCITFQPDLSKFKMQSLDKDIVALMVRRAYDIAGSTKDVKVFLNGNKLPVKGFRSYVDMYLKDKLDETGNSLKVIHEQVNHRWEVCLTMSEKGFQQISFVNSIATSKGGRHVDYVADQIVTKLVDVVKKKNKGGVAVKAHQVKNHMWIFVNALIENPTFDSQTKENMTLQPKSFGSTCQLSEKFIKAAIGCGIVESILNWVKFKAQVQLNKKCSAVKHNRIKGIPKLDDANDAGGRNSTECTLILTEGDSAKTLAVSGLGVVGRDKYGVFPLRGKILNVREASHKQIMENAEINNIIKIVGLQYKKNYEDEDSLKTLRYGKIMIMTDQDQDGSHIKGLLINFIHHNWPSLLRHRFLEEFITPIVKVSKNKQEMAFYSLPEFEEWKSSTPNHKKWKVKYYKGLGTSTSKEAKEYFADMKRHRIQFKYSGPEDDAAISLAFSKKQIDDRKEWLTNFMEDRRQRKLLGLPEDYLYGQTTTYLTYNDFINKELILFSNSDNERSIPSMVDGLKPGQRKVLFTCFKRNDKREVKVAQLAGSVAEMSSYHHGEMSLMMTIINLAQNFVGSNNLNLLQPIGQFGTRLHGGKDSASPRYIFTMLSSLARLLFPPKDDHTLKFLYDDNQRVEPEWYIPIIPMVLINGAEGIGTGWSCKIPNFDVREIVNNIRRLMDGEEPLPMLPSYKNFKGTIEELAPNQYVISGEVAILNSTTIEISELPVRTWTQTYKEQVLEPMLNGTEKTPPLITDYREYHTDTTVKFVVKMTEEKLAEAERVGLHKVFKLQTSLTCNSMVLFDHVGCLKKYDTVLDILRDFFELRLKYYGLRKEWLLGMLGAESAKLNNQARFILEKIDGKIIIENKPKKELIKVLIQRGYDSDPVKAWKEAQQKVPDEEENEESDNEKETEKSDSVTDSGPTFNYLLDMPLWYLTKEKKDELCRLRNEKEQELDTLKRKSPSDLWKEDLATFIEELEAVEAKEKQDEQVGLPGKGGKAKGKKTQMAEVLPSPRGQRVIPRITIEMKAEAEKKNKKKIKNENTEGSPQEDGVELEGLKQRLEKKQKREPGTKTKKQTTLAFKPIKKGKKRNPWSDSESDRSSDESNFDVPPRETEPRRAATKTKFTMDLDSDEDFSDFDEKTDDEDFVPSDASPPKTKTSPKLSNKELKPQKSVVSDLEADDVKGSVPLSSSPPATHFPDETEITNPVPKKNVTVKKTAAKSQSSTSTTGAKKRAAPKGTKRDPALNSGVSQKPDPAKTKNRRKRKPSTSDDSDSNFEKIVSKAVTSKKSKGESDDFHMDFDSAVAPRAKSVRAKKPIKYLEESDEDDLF

SMILES | MIC (Staphylococcus aureus) [µg/mL] | Activity (Streptomyces scabiei [1]) | MIC (Pseudomonas aeruginosa) [µg/mL] | Activity (Vero [2]) | MIC (Acinetobacter baumannii) [µg/mL] | Activity (Streptomyces scabiei [3]) | MIC (Candida albicans) [µg/mL] | Activity (HCT16) | MIC (Cryptococcus neoformans) [µg/mL] | MIC (Bacillus spizizenii) [µg/mL] | MIC (Klebsiella pneumoniae) [µg/mL] | MIC (Escherichia coli [4]) [µg/mL] | MIC (Enterococcus faecalis) [µg/mL] | also measured
O=C(O)c1cccc2nc3c(C(=O)O)cccc3nc12 | > 25 | inactive | > 25 | Non-toxic | > 25 | inactive | > 25 | inactive | > 25 | > 25 | > 25 | > 25 | > 25 | –
C[C@@H]1O[C@@H](OC(=O)c2ccc(O)cc2)[C@H](O)[C@H](O)[C@H]1O | > 25 | inactive | > 25 | – | > 25 | inactive | > 25 | – | > 25 | > 25 | > 25 | > 25 | > 25 | –
CNc1ccc(C(=O)O[C@@H]2O[C@@H](C)[C@H](O)[C@@H](O)[C@H]2O)cc1 | > 25 | inactive | > 25 | – | > 25 | inactive | > 25 | – | > 25 | > 25 | > 25 | > 25 | > 25 | –
C[C@@H]1O[C@@H](Oc2cccc3nc4c(C(=O)O)cccc4nc23)[C@H](O)[C@H](O)[C@H]1O [IZUMINOSIDE A] | > 25 | inactive | > 25 | Non-toxic | > 25 | inactive | > 25 | inactive | > 25 | > 25 | > 25 | > 25 | > 25 | –
C[C@@H]1O[C@@H](OC(=O)c2cccc3nc4c(C(=O)O)cccc4nc23)[C@H](O)[C@H](O)[C@H]1O [IZUMINOSIDE C] | > 25 | inactive | > 25 | Non-toxic | > 25 | inactive | > 25 | inactive | > 25 | > 25 | > 25 | > 25 | > 25 | –
C[C@@H]1O[C@@H](OC(=O)c2cccc3nc4c(C(=O)O[C@@H]5O[C@@H](C)[C@H](O)[C@@H](O)[C@H]5O)cccc4nc23)[C@H](O)[C@H](O)[C@H]1O [SOPHENAZINE A] | > 25 | inactive | > 25 | – | > 25 | inactive | > 25 | – | > 25 | > 25 | > 25 | > 25 | > 25 | inhibition [5]: inactive; inhibition [6]: inactive; EC50 (Vero [7]): 84 µM; EC50 [8]: 18 µM; inhibition [9]: inactive; inhibition (Escherichia coli [10]): inactive; inhibition [11]: inactive
CC(=O)O[C@@H]1[C@@H](O)[C@H](C)O[C@@H](OC(=O)c2cccc3nc4c(C(=O)O[C@@H]5O[C@@H](C)[C@H](O)[C@@H](O)[C@H]5O)cccc4nc23)[C@@H]1O [SOPHENAZINE B] | > 25 | inactive | > 25 | – | > 25 | inactive | > 25 | – | > 25 | > 25 | > 25 | > 25 | > 25 | inhibition at 72 h, 150 µM [12]: 30%; EC50 [8]: 52 µM
CC(=O)O[C@@H]1[C@@H](O)[C@H](C)O[C@@H](OC(=O)c2cccc3nc4c(C(=O)O[C@@H]5O[C@@H](C)[C@H](O)[C@@H](OC(C)=O)[C@H]5O)cccc4nc23)[C@@H]1O [SOPHENAZINE C] | > 25 | inactive | > 25 | – | > 25 | inactive | > 25 | – | > 25 | > 25 | > 25 | > 25 | > 25 | –
C[C@@H]1O[C@@H](OC(=O)c2cccc3nc4c(O[C@@H]5O[C@@H](C)[C@H](O)[C@@H](O)[C@H]5O)cccc4nc23)[C@H](O)[C@H](O)[C@H]1O [SOPHENAZINE D] | > 25 | inactive | > 25 | Non-toxic | > 25 | inactive | > 25 | inactive | > 25 | > 25 | > 25 | > 25 | > 25 | –
COC(=O)c1cccc2nc3c(O[C@@H]4O[C@@H](C)[C@H](O)[C@@H](O)[C@H]4O)cccc3nc12 [SOPHENAZINE E] | > 25 | inactive | > 25 | Non-toxic | > 25 | inactive | > 25 | inactive | > 25 | > 25 | > 25 | > 25 | > 25 | –
C[C@@H]1O[C@@H](Oc2cccc3nc4c(O[C@@H]5O[C@@H](C)[C@H](O)[C@@H](O)[C@H]5O)cccc4nc23)[C@H](O)[C@H](O)[C@H]1O [SOPHENAZINE F] | > 25 | inactive | > 25 | – | > 25 | inactive | > 25 | – | > 25 | > 25 | > 25 | > 25 | > 25 | EC50 [8]: 45 µM
